According to ChEMBL document CHEMBL3576833, “Design and Synthesis of Acetylenyl Benzamide Derivatives as Novel Glucokinase Activators for the Treatment of T2DM” (ACS Med Chem Lett, 2015):
Active and inactive are the calls of the source. The rule behind the calls is not given here.

Assays:
[1] = biological target: T1, Hexokinase-4 (Homo sapiens) (UniProt P35557); assay: Activation of recombinant human pancreatic glucokinase using 10 mM glucose as substrate assessed as enzyme half maximal saturation concentration at 1 uM by G6PDH coupled assay
T1 sequence (whole entry): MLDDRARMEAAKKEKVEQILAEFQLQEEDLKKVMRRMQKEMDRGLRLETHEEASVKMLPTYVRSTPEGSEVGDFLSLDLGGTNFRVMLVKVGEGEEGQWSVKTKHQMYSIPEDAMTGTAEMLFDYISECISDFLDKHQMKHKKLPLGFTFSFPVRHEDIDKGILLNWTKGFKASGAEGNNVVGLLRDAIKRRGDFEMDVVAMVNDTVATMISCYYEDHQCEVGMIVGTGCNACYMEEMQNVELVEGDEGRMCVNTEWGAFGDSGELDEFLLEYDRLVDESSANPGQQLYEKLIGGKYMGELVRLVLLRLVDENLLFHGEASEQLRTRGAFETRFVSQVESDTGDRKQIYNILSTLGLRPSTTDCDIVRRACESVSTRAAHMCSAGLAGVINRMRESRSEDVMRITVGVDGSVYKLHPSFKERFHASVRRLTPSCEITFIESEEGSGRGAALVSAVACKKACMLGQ

[2] = biological target: T2, Hexokinase-4 (Rattus norvegicus) (UniProt P17712); assay: Activation of glucokinase in rat primary hepatocytes assessed as increase in 5.6 mM 2-deoxy-D-[3H]-glucose uptake after 4 hrs by scintillation counting analysis relative to control; type: cell-based; details: Hepatocyte
T2 sequence (whole entry): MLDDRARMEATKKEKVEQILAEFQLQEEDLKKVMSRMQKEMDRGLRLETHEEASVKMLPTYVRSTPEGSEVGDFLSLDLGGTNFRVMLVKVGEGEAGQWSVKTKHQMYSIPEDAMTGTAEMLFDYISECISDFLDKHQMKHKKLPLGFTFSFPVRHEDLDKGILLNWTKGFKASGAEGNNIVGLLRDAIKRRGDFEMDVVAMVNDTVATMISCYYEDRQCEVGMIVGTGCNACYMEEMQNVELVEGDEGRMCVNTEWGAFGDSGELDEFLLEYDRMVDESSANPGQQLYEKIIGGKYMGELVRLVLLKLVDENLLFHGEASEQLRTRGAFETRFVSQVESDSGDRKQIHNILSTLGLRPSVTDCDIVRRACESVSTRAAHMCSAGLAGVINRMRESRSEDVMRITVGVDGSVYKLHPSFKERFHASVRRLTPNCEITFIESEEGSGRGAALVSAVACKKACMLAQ
Method in brief: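 Rat primary hepatocytes; uptake measured under glucose stimulation, with glucose raised from 0 mM to 5.6 mM; activity expressed as fold increase in glucose uptake.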

[3] = tested on: Mus musculus; assay: Antidiabetic activity in C57BL/6J mouse assessed as reduction of blood glucose level at 10 mg/kg, po after 60 mins by fasted glucose tolerance test; type: functional, organism-based
Method in brief: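 Fasted glucose tolerance test in C57BL/6J mice. Animals were fasted and dosed orally, with no glucose challenge. Blood glucose was measured at 60 min.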

[4] = tested on: Mus musculus; assay: Antidiabetic activity in po dosed C57BL/6J mouse assessed as blood glucose lowering effect administered 30 mins prior to glucose challenge measured over 180 mins by OGTT; type: functional, organism-based
Method in brief: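 Oral glucose tolerance test in C57BL/6J mice with oral dosing. Blood glucose was followed after the glucose challenge, and the result was expressed as the % reduction in blood glucose AUC.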

[5] = biological target: T2, Hexokinase-4 (Rattus norvegicus); assay: Activation of glucokinase in 0 to 5.6 mM glucose-stimulated Sprague-Dawley rat pancreatic islets assessed as increase in insulin secretion after 1 hr by ELISA relative to control
[6] = biological target: T3, Hexokinase-1 (Homo sapiens) (UniProt P19367); assay: Effect on hexokinase-1 (unknown origin)
T3 sequence (whole entry): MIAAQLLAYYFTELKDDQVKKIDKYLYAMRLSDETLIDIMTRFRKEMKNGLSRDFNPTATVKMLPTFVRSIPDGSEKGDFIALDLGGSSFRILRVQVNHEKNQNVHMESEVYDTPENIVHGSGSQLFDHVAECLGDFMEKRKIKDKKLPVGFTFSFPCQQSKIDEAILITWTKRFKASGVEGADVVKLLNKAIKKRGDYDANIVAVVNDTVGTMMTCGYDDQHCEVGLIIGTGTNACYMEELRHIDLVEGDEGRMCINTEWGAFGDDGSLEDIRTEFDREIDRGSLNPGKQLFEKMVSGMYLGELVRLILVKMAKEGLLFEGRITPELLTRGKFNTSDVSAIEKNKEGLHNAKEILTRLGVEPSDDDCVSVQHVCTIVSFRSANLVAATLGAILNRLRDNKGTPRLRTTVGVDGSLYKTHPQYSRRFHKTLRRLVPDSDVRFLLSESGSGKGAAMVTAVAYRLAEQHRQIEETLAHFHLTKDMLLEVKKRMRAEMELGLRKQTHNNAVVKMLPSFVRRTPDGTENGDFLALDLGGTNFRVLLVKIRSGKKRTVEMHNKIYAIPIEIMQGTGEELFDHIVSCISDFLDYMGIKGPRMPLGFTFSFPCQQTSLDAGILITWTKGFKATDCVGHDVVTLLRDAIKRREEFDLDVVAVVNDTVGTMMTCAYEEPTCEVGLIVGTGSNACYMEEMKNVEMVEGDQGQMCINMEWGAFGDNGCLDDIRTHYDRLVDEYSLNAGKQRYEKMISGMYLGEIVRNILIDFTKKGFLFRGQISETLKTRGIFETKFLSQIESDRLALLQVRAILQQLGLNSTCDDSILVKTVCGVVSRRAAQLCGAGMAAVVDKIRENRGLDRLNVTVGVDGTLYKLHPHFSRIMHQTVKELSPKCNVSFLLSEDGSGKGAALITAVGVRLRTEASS

[7] = biological target: T4, Hexokinase-2 (Homo sapiens) (UniProt P52789); assay: Effect on hexokinase-2 (unknown origin)
T4 sequence (whole entry): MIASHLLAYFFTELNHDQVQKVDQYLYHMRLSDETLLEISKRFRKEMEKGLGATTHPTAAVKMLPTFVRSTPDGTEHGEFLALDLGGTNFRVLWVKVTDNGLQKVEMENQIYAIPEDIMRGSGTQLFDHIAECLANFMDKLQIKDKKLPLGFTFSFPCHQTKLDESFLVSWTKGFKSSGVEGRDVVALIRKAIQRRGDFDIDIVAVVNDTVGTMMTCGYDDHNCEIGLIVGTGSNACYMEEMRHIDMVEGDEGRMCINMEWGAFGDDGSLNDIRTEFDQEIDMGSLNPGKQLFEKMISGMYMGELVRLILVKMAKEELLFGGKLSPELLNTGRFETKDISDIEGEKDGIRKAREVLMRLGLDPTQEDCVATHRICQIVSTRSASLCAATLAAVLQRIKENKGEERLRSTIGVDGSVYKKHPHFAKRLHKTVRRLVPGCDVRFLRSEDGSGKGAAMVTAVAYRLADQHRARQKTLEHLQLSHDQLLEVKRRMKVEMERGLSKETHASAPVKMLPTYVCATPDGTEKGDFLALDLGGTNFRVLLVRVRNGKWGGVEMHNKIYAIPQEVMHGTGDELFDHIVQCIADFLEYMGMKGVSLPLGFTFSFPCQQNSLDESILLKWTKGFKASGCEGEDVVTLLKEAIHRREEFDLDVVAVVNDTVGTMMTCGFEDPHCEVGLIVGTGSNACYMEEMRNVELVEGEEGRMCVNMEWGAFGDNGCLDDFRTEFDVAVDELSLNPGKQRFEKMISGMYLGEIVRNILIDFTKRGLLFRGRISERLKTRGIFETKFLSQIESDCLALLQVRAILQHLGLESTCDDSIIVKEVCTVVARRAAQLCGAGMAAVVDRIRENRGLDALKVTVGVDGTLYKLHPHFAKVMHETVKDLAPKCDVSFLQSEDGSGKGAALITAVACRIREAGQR

| Structure (SMILES) | Activity [1] [mM] | fold change (FC) [2] | also measured |
| --- | --- | --- | --- |
| COC[C@H](C)Oc1cc(C#Cc2cccc(N(C)C)c2)cc(C(=O)Nc2ccn(C)n2)c1 | 0.76 | 2.43 |  |
| COC[C@H](C)Oc1cc(C#Cc2cccc(OCCN3CCOCC3)c2)cc(C(=O)Nc2ccn(C)n2)c1 | 0.35 | 1.89 |  |
| COC[C@H](C)Oc1cc(C#Cc2cccc(NCCn3ccnc3C)c2)cc(C(=O)Nc2ccn(C)n2)c1 | 0.9 | 2.36 |  |
| COC[C@H](C)Oc1cc(C#Cc2ccc3c(c2)OCO3)cc(C(=O)Nc2ccn(C)n2)c1 | 2.13 | 2.64 |  |
| COC[C@H](C)Oc1cc(C#Cc2cccc(O)c2)cc(C(=O)Nc2ccn(C)n2)c1 | 1.37 | 1.57 |  |
| COCC#Cc1cc(O[C@@H](C)COC)cc(C(=O)Nc2ccn(C)n2)c1 | 4.04 | 1.71 |  |
| COC[C@H](C)Oc1cc(Oc2cnc(C(=O)N3CCC3)cn2)cc(C(=O)Nc2cnc(C)cn2)c1 |  |  | Activity [3]: Active |
| COC[C@H](C)Oc1cc(C#Cc2cccc(OCCN3CCCC3)c2)cc(C(=O)Nc2ccn(C)n2)c1 | 0.73 | 2.43 |  |
| COC[C@H](C)Oc1cc(C#Cc2cccc(OC(C)C)c2)cc(C(=O)Nc2ccn(C)n2)c1 | 1.84 | 2.03 |  |
| COC[C@H](C)Oc1cc(C#Cc2cccc(OCCN3CCCCC3)c2)cc(C(=O)Nc2ccn(C)n2)c1 | 2.25 | 2.36 |  |
| COC[C@H](C)Oc1cc(C#CCNc2ncccn2)cc(C(=O)Nc2ccn(C)n2)c1 | 3.88 | 2.37 |  |
| COC[C@H](C)Oc1cc(C#CCOC2CCCCO2)cc(C(=O)Nc2ccn(C)n2)c1 (stereo partly specified) | 0.55 | 2.5 |  |
| COC[C@H](C)Oc1cc(C#CCN(C)C)cc(C(=O)Nc2ccn(C)n2)c1 | 5.51 | 1.31 |  |
| COCCNc1cccc(C#Cc2cc(O[C@@H](C)COC)cc(C(=O)Nc3ccn(C)n3)c2)c1 | 1.23 | 2.18 |  |
| COC[C@H](C)Oc1cc(C#Cc2ccc(N)cc2)cc(C(=O)Nc2ccn(C)n2)c1 | 0.73 | 2.05 |  |
| CCN(CC)c1cccc(C#Cc2cc(O[C@@H](C)COC)cc(C(=O)Nc3ccn(C)n3)c2)c1 | 2.01 | 1.91 |  |
| COC[C@H](C)Oc1cc(C#Cc2cccc(NCCN3CCCC3)c2)cc(C(=O)Nc2ccn(C)n2)c1 | 0.51 | 2.83 |  |
| COC[C@H](C)Oc1cc(C#Cc2cccc(NCCN(C)C)c2)cc(C(=O)Nc2ccn(C)n2)c1 | 0.17 | 2.03 |  |
| COC[C@H](C)Oc1cc(C#Cc2ccc3[nH]ccc3c2)cc(C(=O)Nc2ccn(C)n2)c1 | 0.46 | 1.99 |  |
| COC[C@H](C)Oc1cc(C#Cc2cccc(NCCN3CCCCC3)c2)cc(C(=O)Nc2ccn(C)n2)c1 | 0.61 | 2.79 |  |
| COC[C@H](C)Oc1cc(C#Cc2cccc(N)c2)cc(C(=O)Nc2ccn(C)n2)c1 | 0.84 | 2.16 | Activity [4]: Dose-dependent effect; fold change (FC) [5]: 2.13; Activity [6]: inactive; Activity [7]: inactive |
| COC[C@H](C)Oc1cc(C#Cc2ccccc2OC)cc(C(=O)Nc2ccn(C)n2)c1 | 0.73 | 2.64 |  |
| COC[C@H](C)Oc1cc(C#Cc2cccc(NCCN3CCOCC3)c2)cc(C(=O)Nc2ccn(C)n2)c1 | 0.55 | 2.62 |  |
| COC[C@H](C)Oc1cc(C#Cc2cccc(OCC#N)c2)cc(C(=O)Nc2ccn(C)n2)c1 | 0.95 | 1.75 |  |
